Experimental data reported in ChEMBL document CHEMBL4715838, “Novel diosgenin derivatives containing 1,3,4-oxadiazole/thiadiazole moieties as potential antitumor agents: Design, synthesis and cytotoxic evaluation” (Eur J Med Chem, 2020).

Legend:
[1] = tested on: HCT-116; assay: Cytotoxicity against human HCT-116 cells assessed as reduction in cell viability measured after 48 hrs by MTT assay; type: functional, cell-based; conditions: HCT-116, 48 h
Outline: (§1)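 Cells in DMEM with 10% FBS, penicillin/streptomycin, 37 °C, 5% CO2. Seeded at 5×10^3 per well directly into medium holding graded concentrations of sample and incubated 48 h. MTT (5 mg/mL in PBS) added for 4 h, medium replaced with DMSO, absorbance read at 492 nm. IC50 taken as the concentration giving 50% inhibition of proliferation; three replicates, means ± SD.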

[2] = tested on: HepG2; assay: Cytotoxicity against human HepG2 cells assessed as reduction in cell viability measured after 48 hrs by MTT assay; type: functional, cell-based; conditions: HepG2, 48 h; outline: as §1
[3] = tested on: A549; assay: Cytotoxicity against human A549 cells assessed as reduction in cell viability measured after 48 hrs by MTT assay; type: functional, cell-based; conditions: A549, 48 h; outline: as §1
[4] = tested on: MCF7; assay: Cytotoxicity against human MCF7 cells assessed as reduction in cell viability measured after 48 hrs by MTT assay; type: functional, cell-based; conditions: MCF7, 48 h; outline: as §1
[5] = tested on: GES1; assay: Cytotoxicity against human GES1 cells assessed as reduction in cell viability measured after 48 hrs by MTT assay; type: cell-based; conditions: GES1, 48 h; outline: as §1
[6] = tested on: HepG2; assay: Potency index, ratio of diosgenin IC50 to test compound IC50 for cytotoxicity against human HepG2 cells assessed as reduction in cell viability; type: functional

Compound | IC50 [1] [µM] | IC50 [2] [µM] | IC50 [3] [µM] | IC50 [4] [µM] | IC50 [5] [µM] | Ratio IC50 [6]
COc1ccc(-c2nnc([C@H](C)CC[C@H]3O[C@H]4C[C@H]5[C@@H]6CC=C7C[C@@H](O)CC[C@]7(C)[C@H]6CC[C@]5(C)[C@H]4[C@@H]3C)o2)cc1 | > 100 |  |  |  |  | 
CC(=O)O[C@H]1CC[C@@]2(C)C(=CC[C@H]3[C@@H]4C[C@@H]5O[C@H](CC[C@@H](C)c6nnc(-c7cccnc7)o6)[C@@H](C)[C@@H]5[C@@]4(C)CC[C@@H]32)C1 | 72.5 | 82.6 | 33.5 | > 100 | 62.4 | 
CC(=O)O[C@H]1CC[C@@]2(C)C(=CC[C@H]3[C@@H]4C[C@@H]5O[C@H](CC[C@@H](C)c6nnc(C)s6)[C@@H](C)[C@@H]5[C@@]4(C)CC[C@@H]32)C1 | > 100 | 34.2 | 40.3 | 47.7 | 75.8 | 
C[C@H]1[C@H]2[C@H](C[C@H]3[C@@H]4CC=C5C[C@@H](O)CC[C@]5(C)[C@H]4CC[C@]23C)O[C@@H]1CC[C@H](C)c1nnc(-c2cccc3ccccc23)s1 | 46.6 | 32.9 | 18.3 | 63.8 | 201 | 1.02
C[C@H]1[C@H]2[C@H](C[C@H]3[C@@H]4CC=C5C[C@@H](O)CC[C@]5(C)[C@H]4CC[C@]23C)O[C@@H]1CC[C@@H](C)c1nnc(-c2ccccc2)s1 | 48.9 | 32.1 | 15 | 27.4 | 527 | 1.05
CC(=O)O[C@H]1CC[C@@]2(C)C(=CC[C@H]3[C@@H]4C[C@@H]5O[C@H](CC[C@@H](C)c6nnc(C)o6)[C@@H](C)[C@@H]5[C@@]4(C)CC[C@@H]32)C1 | 78.8 | 57.6 | 34.4 | 44.8 | 98.2 | 
CC(=O)O[C@H]1CC[C@@]2(C)C(=CC[C@H]3[C@@H]4C[C@@H]5O[C@H](CC[C@@H](C)c6nnc(-c7ccccc7)o6)[C@@H](C)[C@@H]5[C@@]4(C)CC[C@@H]32)C1 | > 100 | 63.2 | 84.5 | > 100 | 82.3 | 
Cc1nnc([C@H](C)CC[C@H]2O[C@H]3C[C@H]4[C@@H]5CC=C6C[C@@H](O)CC[C@]6(C)[C@H]5CC[C@]4(C)[C@H]3[C@@H]2C)s1 | 48.9 | 33.2 | 36.7 | 33.8 | 107 | 
C[C@H]1[C@H]2[C@H](C[C@H]3[C@@H]4CC=C5C[C@@H](O)CC[C@]5(C)[C@H]4CC[C@]23C)O[C@@H]1CC[C@@H](C)c1nnc(-c2ccccc2)o1 | > 100 | 39.5 | 64.2 | 53 | 120 | 
C[C@H]1[C@H]2[C@H](C[C@H]3[C@@H]4CC=C5C[C@@H](O)CC[C@]5(C)[C@H]4CC[C@]23C)O[C@@H]1CC[C@@H](C)c1nnc(-c2cccnc2)s1 | 51.6 | 8.83 | 7.68 | > 100 | 354 | 
COc1ccc(-c2nnc([C@H](C)CC[C@H]3O[C@H]4C[C@H]5[C@@H]6CC=C7C[C@@H](OC(C)=O)CC[C@]7(C)[C@H]6CC[C@]5(C)[C@H]4[C@@H]3C)o2)cc1 |  |  |  |  | 151 | 
Cc1nnc([C@H](C)CC[C@H]2O[C@H]3C[C@H]4[C@@H]5CC=C6C[C@@H](O)CC[C@]6(C)[C@H]5CC[C@]4(C)[C@H]3[C@@H]2C)o1 | 51.6 | 34.2 | 30.4 | 20.4 | 72.8 | 
CO[C@@]12[C@H](COC(N)=O)C3=C(C(=O)C(C)=C(N)C3=O)N1C[C@@H]1N[C@@H]12 [MITOMYCIN] | 11 | 32.6 | 11 | 16.7 | 21.1 | 
CC(=O)O[C@H]1CC[C@@]2(C)C(=CC[C@H]3[C@@H]4C[C@@H]5O[C@H](CC[C@H](C)c6nnc(-c7cccc8ccccc78)o6)[C@@H](C)[C@@H]5[C@@]4(C)CC[C@@H]32)C1 |  |  |  |  | 70.1 | 
CC(=O)O[C@H]1CC[C@@]2(C)C(=CC[C@H]3[C@@H]4C[C@@H]5O[C@H](CC[C@H](C)c6nnc(-c7cccc8ccccc78)s6)[C@@H](C)[C@@H]5[C@@]4(C)CC[C@@H]32)C1 | > 100 |  | > 100 |  |  | 
COc1ccc(-c2nnc([C@H](C)CC[C@H]3O[C@H]4C[C@H]5[C@@H]6CC=C7C[C@@H](O)CC[C@]7(C)[C@H]6CC[C@]5(C)[C@H]4[C@@H]3C)s2)cc1 | > 100 | 23.1 | 16.4 | > 100 | 209 | 
C[C@H]1[C@H]2[C@H](C[C@H]3[C@@H]4CC=C5C[C@@H](O)CC[C@]5(C)[C@H]4CC[C@]23C)O[C@@H]1CC[C@@H](C)c1nnc(-c2cccnc2)o1 | > 100 | > 100 | 98.1 | > 100 | 199 | 
C[C@H]1[C@H]2[C@H](C[C@H]3[C@@H]4CC=C5C[C@@H](O)CC[C@]5(C)[C@H]4CC[C@]23C)O[C@@H]1CC[C@H](C)c1nnc(-c2cccc3ccccc23)o1 | > 100 | 29.2 | 31.3 | 69.7 | 298 | 
